We go through one compound from ChEMBL document CHEMBL1221207, “Expanding the promiscuity of a natural-product glycosyltransferase by directed evolution” (Nat Chem Biol, 2007).

Experiment [1] deals with T1, Oleandomycin glycosyltransferase (Streptomyces antibioticus), Q53685 [P67T,S132F,A242V].
T1 sequence (whole entry): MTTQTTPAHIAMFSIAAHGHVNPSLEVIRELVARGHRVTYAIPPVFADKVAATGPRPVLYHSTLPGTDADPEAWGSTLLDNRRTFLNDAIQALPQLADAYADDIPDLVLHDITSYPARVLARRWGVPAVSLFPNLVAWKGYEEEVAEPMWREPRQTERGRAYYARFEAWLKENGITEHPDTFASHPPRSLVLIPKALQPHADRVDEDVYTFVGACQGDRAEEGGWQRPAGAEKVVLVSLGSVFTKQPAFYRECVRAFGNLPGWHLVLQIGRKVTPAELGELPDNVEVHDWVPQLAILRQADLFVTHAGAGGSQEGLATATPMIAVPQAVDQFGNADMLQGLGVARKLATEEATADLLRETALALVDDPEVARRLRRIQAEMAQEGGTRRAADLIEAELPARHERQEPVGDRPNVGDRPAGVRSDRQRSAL
The experiment in a line: Activity of Streptomyces antibioticus OleD P67T/S132F/A242V mutant assessed as conversion rate of compound to produce glucoside 3 using NDP sugar UDP-6-azido-glucose after 3 hrs by HPLC. In outline:
(§1)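 End-point donor-specificity assay with purified OleD enzyme. Percentage conversion was read after 3 h. Quenched reactions were run by reverse-phase C18 HPLC with a 10–90% CH3CN gradient in 0.1% formic acid/H2O over 20 min at 1 ml min–1, with detection at 254 nm. Products were identified by LC-MS, by comparison to standards where available, and by fluorescence.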

Experiment [2] relates to T2, Oleandomycin glycosyltransferase (Streptomyces antibioticus), Q53685 [P67T].
T2 sequence (whole entry): T1 sequence (whole entry) with F132S, V242A
The experiment in a line: Activity of Streptomyces antibioticus OleD P67T mutant assessed as conversion rate of compound to produce glucoside 3 using NDP sugar donor UDP-6-deoxy-glucose after 3 hrs by HPLC. In outline: as §1

For experiment [3], the system named is T3, Oleandomycin glycosyltransferase (Streptomyces antibioticus), Q53685 [A242V].
T3 sequence (whole entry): T1 sequence (whole entry) with T67P, F132S
The experiment in a line: Activity of Streptomyces antibioticus OleD A242V mutant assessed as conversion rate of compound to produce glucoside 3 using NDP sugar donor UDP-glucose after 3 hrs by HPLC. The gist of the method: as §1

Experiment [4] has as its system T1, Oleandomycin glycosyltransferase (Streptomyces antibioticus), Q53685 [P67T,S132F,A242V]. The experiment in a line: Activity of Streptomyces antibioticus OleD P67T/S132F/A242V mutant assessed as conversion rate of compound to produce glucoside 3 using NDP sugar donor UDP-4-amino-glucose after 3 hrs by HPLC. In outline:
as §1

The subject of experiment [5] is T4, Oleandomycin glycosyltransferase (Streptomyces antibioticus), Q53685 [S132F].
T4 sequence (whole entry): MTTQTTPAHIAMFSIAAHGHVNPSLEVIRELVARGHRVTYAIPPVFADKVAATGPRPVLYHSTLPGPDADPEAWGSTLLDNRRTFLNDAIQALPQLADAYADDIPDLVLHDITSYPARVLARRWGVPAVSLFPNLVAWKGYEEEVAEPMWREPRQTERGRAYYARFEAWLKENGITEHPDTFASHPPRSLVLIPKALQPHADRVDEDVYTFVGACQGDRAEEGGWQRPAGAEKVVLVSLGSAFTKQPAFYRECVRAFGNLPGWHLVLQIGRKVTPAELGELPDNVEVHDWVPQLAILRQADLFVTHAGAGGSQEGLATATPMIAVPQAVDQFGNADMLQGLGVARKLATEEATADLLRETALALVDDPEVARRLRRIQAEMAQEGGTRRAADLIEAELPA
The experiment in a line: Activity of Streptomyces antibioticus OleD S132F mutant assessed as conversion rate of compound to produce glucoside 3 using NDP sugar donor UDP-xylose after 3 hrs by HPLC. The gist of the method:
as §1

Experiment [6] concerns T3, Oleandomycin glycosyltransferase (Streptomyces antibioticus), Q53685 [A242V]. The experiment in a line: Activity of Streptomyces antibioticus OleD A242V mutant assessed as conversion rate of compound to produce glucoside 3 using NDP sugar donor UDP-6-deoxy-glucose after 3 hrs by HPLC. In outline: as §1
In experiment [7] the target is T5, Oleandomycin glycosyltransferase (Streptomyces antibioticus) (UniProt Q53685).
T5 sequence (whole entry): T1 sequence (whole entry) with T67P, F132S, V242A
The experiment in a line: Activity of Streptomyces antibioticus wild-type OleD assessed as conversion rate of compound to produce glucoside 3 using NDP sugar donor UDP-6-thio-glucose after 3 hrs by HPLC. The gist of the method: as §1

The test system of experiment [8] is T2, Oleandomycin glycosyltransferase (Streptomyces antibioticus), Q53685 [P67T]. The experiment in a line: Activity of Streptomyces antibioticus OleD P67T mutant assessed as conversion rate of compound to produce glucoside 3 using NDP sugar donor UDP-glucose after 3 hrs by HPLC. The gist of the method:
as §1

For experiment [9], the system named is T1, Oleandomycin glycosyltransferase (Streptomyces antibioticus), Q53685 [P67T,S132F,A242V]. The experiment in a line: Activity of Streptomyces antibioticus OleD P67T/S132F/A242V mutant assessed as conversion rate of compound to produce glucoside 3 using NDP sugar […] after 3 hrs by HPLC. In outline: as §1

Substitutions are numbered along the chain they refer to.

As for `Cc1cc(=O)oc2cc(O)ccc12`, the Activity was 41% in experiment [1]; 11% in [2]; 38% in experiment [3]; 13% in experiment [4]; 1.5% in [5]; 6% in [6]. In addition, the Activity in experiment [7] turned out to be 1%; in experiment [8], 51%; in experiment [9], 21%.
